From ChEMBL document CHEMBL1128588, “Synthesis and cytotoxicity of water-soluble ambrosin prodrug candidates” (1995)

How the values were obtained:
Assay type in all cases: functional
Conditions in all cases: Homo sapiens
NCI-H522 = assay: The compound was evaluated for cytotoxicity against lung cancer cell line NCI-H522
Outline: (§1)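 Tested within a panel of about 51 human cancer cell lines covering leukemia, non-small-cell lung and other tumour types. The value reported is GI50, the concentration giving 50% growth inhibition.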

OVCAR-5 = assay: The compound was evaluated for cytotoxicity against ovarian cancer cell line OVCAR-5; outline: as §1
LOX IMVI = assay: The compound was evaluated for cytotoxicity against melanoma cell line LOX-IMVI; outline: as §1
SF-539 = assay: The compound was evaluated for cytotoxicity against CNS cancer cell line CNS SF-539; outline: as §1
SN12C = assay: The compound was evaluated for cytotoxicity against renal cancer cell line SN12C; outline: as §1
PC-3 = assay: The compound was evaluated for cytotoxicity against prostate cancer cell line PC-3; outline: as §1
MCF7 = assay: The compound was evaluated for cytotoxicity against breast cancer cell line MCF-7; outline: as §1
HCT-116 = assay: The compound was evaluated for cytotoxicity against colon cancer cell line HCT116; outline: as §1

| Compound | GI50 (NCI-H522) | GI50 (OVCAR-5) | GI50 (LOX IMVI) | GI50 (SF-539) | GI50 (SN12C) | GI50 (PC-3) | GI50 (MCF7) | GI50 (HCT-116) |
| --- | --- | --- | --- | --- | --- | --- | --- | --- |
| C[C@H]1CC[C@H]2C(CN3CCCC3)C(=O)O[C@H]2[C@]2(C)C(=O)CC(N3CCCC3)[C@@H]12 (some centres undefined) | 1.8 µM | 6.3 µM | 3.3 µM | 9.1 µM | 11 µM | 20 µM | 4.2 µM | 3.8 µM |
| C[C@H]1CC[C@H]2C(CN3CCCCC3)C(=O)O[C@H]2[C@]2(C)C(=O)CC(N3CCCCC3)[C@@H]12 (some centres undefined) | 1.1 µM | 22 µM | 3.6 µM | 5.4 µM | 8.1 µM | 8.5 µM | 4.7 µM | 1.8 µM |
| C=C1C(=O)O[C@@H]2[C@H]1CC[C@H](C)[C@@H]1C=CC(=O)[C@@]21C [AMBROSIN] | 1 µM | 4.9 µM | 2.2 µM | 2.9 µM | 3.4 µM | 4.5 µM | 3.9 µM | 1.8 µM |
